The test system of this data set is MS2 coat protein. The experiment in a line: apparent Kd, MS2 coat protein; higher = weaker binding; RNA-MaP array; FMN 200 µM where present. The gist of the method: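 Stalled E. coli RNA polymerase transcribed each design on Illumina sequencing-chip clusters. The clusters were titrated with SNAP-549-labelled MS2 coat protein, starting at 0.7 or 1.5 nM and doubling up to 3 µM, first without ligand and then with constant ligand, in 100 mM Tris-HCl pH 7.5, 80 mM KCl, 4 mM MgCl2, BSA, DTT, yeast tRNA and Tween-20. Green signal was normalised to red-channel RNA signal and to the control-cluster median Fmax. The apparent Kd is the median of filtered binding-curve fits made for each cluster.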

[1] abbreviates: designed as: OFF switch for flavin mononucleotide, no ligand.
Where [2] appears, read: ligand present: flavin mononucleotide, designed as: OFF switch for flavin mononucleotide.
The mark [3] stands for this setting: designed as: ON switch for flavin mononucleotide, no ligand.
[4] abbreviates: ligand present: flavin mononucleotide, designed as: ON switch for flavin mononucleotide.

For orientation: apparent Kd means a dissociation constant that holds for the conditions of the assay. On to “UUGCUACAUGAGGAUCACCCAUGUCAGGAUAUUGUGUAUAGCGUGGAAGCUCUGUCGAUAAGAAGGGACUGUCU”, for which the “apparent Kd” value is 25.6 nM under setting [1] and 23.3 nM under setting [2].

Consider “AACGUGUGAGGAUAUGCCGUGCCCUUCCGGAAGGAGCGGGUGCAGAAGGCACAUGAGGAUCACCCAUGUCGGCA”, for which the “apparent Kd” value is 33.9 nM under setting [1] and 49.8 nM under setting [2].

As for “UAGUAUAACGAAGGAUAUGGAUACAUGAGGAUCACCCAUGUAUUUUUUGUGAUUUUAAAAUUGAUCCAGAAGGUCGUAUAAUUA”, the “apparent Kd” value by setting is: under setting [1], 23.6 nM; under setting [2], 28.2 nM.

In the case of “GGAAAGGACAGAGGAUAUACGUGCUAGAGAUACUAGCAAAAUUUCCUCACAUGAGGAUCACCCAUGUAGAAGGCUGUCCUAUCG”, the “apparent Kd” value by setting is: under setting [1], 16.2 nM; under setting [2], 394 nM.

Regarding “GAGGAGCAAGGAUAUACGAGGAUAUGGUAGGUUGGAGAGUGACAUGAGGAUCACCCAUGUAGAAGGUGCGAGGG”, the “apparent Kd” value stood at 66.7 nM under setting [1] and 55.9 nM under setting [2].

Regarding “AAUGAGCAGUAGAAGGCAUGUCUACGGACAUGAGGAUCACCCAUGUAGUGAAUCCGAAAGGAGCAUGAGGAUAUACUGCUCUAA”, the “apparent Kd” value was 143 nM under setting [3] and 27.3 nM under setting [4].

As for “AAGACACAUCUAGGAUAUGGUGAUGCUCAGAACACAUGAGGAUCACCCAUGUAGCUUGUGUAUAAUCAGAAGGAGAACCGUGUA”, the “apparent Kd” value by setting is: under setting [3], 36.4 nM; under setting [4], 259 nM.

“CGGCAAUGACGAGGAUAUAGACAUGAGGAUCACCCAUGUAACAGUAUUACAGGGCGUCUUCUCAGCUAGAAGGCGUUCUAUGCC”: the “apparent Kd” value under setting [1] was 37.3 nM and the “apparent Kd” value under setting [2] is 88.4 nM.

“GGUGUGAGGCAGGAUAUGCUAUAUGUUCGUAAUGCAGAAGGGUCUACAUGAGGAUCACCCAUGUGUGCGGUUGA”: the “apparent Kd” value is, setting by setting: under setting [1], 172 nM; under setting [2], 413 nM.

For the sequence “UUUAUGAAGAUUCGUCAAUACAGUUAGGAUAUGAGAGACAUGAGGAUCACCCAUGUGCAUGUUGAUUAGAAGGAACAAUUAUCU”, the “apparent Kd” value reads like this: under setting [1], 19.1 nM; under setting [2], 16.9 nM.

As for “GUGUAGAUAUCAGGAUAUCUAUUUCCUACAUGAGGAUCACCCAUGUAGAUGAUCACCCAUGUAAAGGAGAAGGGAUAUCUAUAC”, the “apparent Kd” value reads like this: under setting [3], 192 nM; under setting [4], 156 nM.

For “AACUUGCGCACAGGAUAUCCACGGAGCGGACGUGGAGAAGGGUGACAUGAGGAUCACCCAUGUACGUAAGUCUAGAUCACUUCC”, the “apparent Kd” value came out at 198 nM under setting [3] and 19.1 nM under setting [4].

In the case of “CGACACCAGACAGGAUAUGCUGGACUUUGUCCAGCAGAAGGGUCUAAACAUGAGGAUCACCCAUGUAUGGUGUCGAAAUUUAAU”, the “apparent Kd” value runs as follows: under setting [3], 51.1 nM; under setting [4], 8.06 nM.

Consider “CUCGGACAUGAGGAUCACCCAUGUGAGGAUAUGGCGCUAUCGUCAUUAGACGAUUGCGCCAGAAGGCACAAAUG”, for which the “apparent Kd” value was found to be 85.2 nM under setting [1] and 268 nM under setting [2].

Turning to “AAGUCGGUAGAUAAUAAUGAUUACAUGAGGAUCACCCAUGUAUAGGAUAUCGUCAGGAAUACUGACGAGAAGGAUACAUCCGAC”, the “apparent Kd” value runs as follows: under setting [1], 17.6 nM; under setting [2], 30 nM.

Consider “AGAUUUGUACAUGAGGAUCACCCAUGUUAAUAGGUGGUUGUCAGAAGGCAUUGAUAGAGUUUUAAUGAGGAUAUGAAUUUACAG”, for which the “apparent Kd” value is, setting by setting: under setting [3], 1000 nM; under setting [4], 553 nM.

As to “AUACCUUAUGAGAAGGCGAUUAUGAAACAUGAUCGAGGAUAUCAUGUAAACAUGAGGAUCACCCAUGUAUGGGUAUUAUGGUAC”, the “apparent Kd” value turned out to be 50 nM under setting [3] and 11.6 nM under setting [4].

As to “UGGAUCAUCGGAGGAUAUCAUGUGUAAACAUGAGGAUCACCCAUGUCGUACGAGAGUACGGAGAUUGAGAAGGCCGAUGAUCCU”, the “apparent Kd” value under setting [3] turned out to be 85.4 nM and the “apparent Kd” value under setting [4] was found to be 16.4 nM.

“GGAUCGAAUGUGAGGAUAUACCUAUGGAAACAUAGGUAGAAGGCACAUGAGGAUCACCCAUGUUCCUACGGUCC”: the “apparent Kd” value was 92.2 nM under setting [1] and 577 nM under setting [2].

Take “UUAGAAUUGUUAGGAUAUUAAUUAUUUUUUAGUAUGAUCUACAUGAGGAUCACCCAUGUUAAAUAUAAGAAGGAACGUUUUAUU”: the “apparent Kd” value by setting is: under setting [1], 51.8 nM; under setting [2], 52 nM.

Turning to “UAUAUUUAUGUAGGAUAUGGUAUAUAAAAUAUACCAGAAGGACAUGAGGAUCACCCAUGUAUGAAAUUCCAUAAUUACCGUGUA”, the “apparent Kd” value is, setting by setting: under setting [1], 9.98 nM; under setting [2], 11.3 nM.

For “UAGUAUAAGGGCAUUAAACAUGAGGAUCACCCAUGUACAAUAGAGGAUAUGCAUUUCAGUUUAGAGUAGAAGGUUAGAGAAUAU”, the “apparent Kd” value came out at 35.6 nM under setting [1] and 41.1 nM under setting [2].

Take “GACAUGAGGAUCACCCAUGUCCAUGCAAGAGUAGUUGAGACCAGAAGGACCUUGCGGAGCGCAGGGUAGGAUAUGGAGCCCUCA”: the “apparent Kd” value is 36.3 nM under setting [3] and 8.75 nM under setting [4].

Take “ACGUGUUAUACAGGAUAUGUUUAGGUACAAUCAUCCAGCUAUUAAUUUAUUACAGAAGGGUAAACAUGAGGAUCACCCAUGUCA”: the “apparent Kd” value was 26 nM under setting [1] and 15.9 nM under setting [2].

As for “GAGUGGUGGAGAGGAUAUACAUUGUUAUUCACUGUAGAAGGUUCUAACAUGAGGAUCACCCAUGUAGGACUAUUCCUGUGUUUU”, the “apparent Kd” value was determined as 13.4 nM under setting [3] and 10.4 nM under setting [4].

For “AUGCCGUGCAGAGCGCGACGGCGUACAUGAGGAUCACCCAUGUAGGAUAUACUACACAAAGUGUAGUAGAAGGACGUGCGACUG”, the “apparent Kd” value by setting is: under setting [1], 30.6 nM; under setting [2], 33.4 nM.

With “CGCACUGUACAUGAGGAUCACCCAUGUUAAUAUGAGGUAGUCAGAAGGCAUUGUUUGAGAUAUUAUGAGGAUAUGAUUAGUGCG”, the “apparent Kd” value came to 110 nM under setting [3] and 28.9 nM under setting [4].

“UGGCUACAUGAGGAUCACCCAUGUCAGGAUAUGCCGUCGGAUUGCCUUCGUCGUUCGGGUAGAAGGGACUGCGG”: the “apparent Kd” value was determined as 24.6 nM under setting [1] and 24.1 nM under setting [2].

With “GUGCACAUUCGAGGAUAUCGGAGAGGAGUCCUUCGAGAAGGCGAUUCGUGCCGUGUUAUUCUGGACAUGAGGAUCACCCAUGUG”, the “apparent Kd” value by setting is: under setting [3], 106 nM; under setting [4], 35.7 nM.

On to “CACGGUGAUGUAGGAUAUAUGCUGGAAUACAGCAUAGAAGGACAUGAGGAUCACCCAUGUAAAGUGUCUCCAAAUAACACCGUG”, for which the “apparent Kd” value is, setting by setting: under setting [1], 31.1 nM; under setting [2], 77 nM.

With “GCGUCAGAAUUAAUUGUGACAUACAGAAGGCAAUAGUUUAUUUCAGACAUGAGGAUCACCCAUGUUGAGGAUAUGUAUUUACUC”, the “apparent Kd” value runs as follows: under setting [1], 8.92 nM; under setting [2], 7.82 nM.

In the case of “AGAGAUACGCUCGUCGGAAAGCGACAUGAGGAUCACCCAUGUAGAAGGCGAUGCGCAACUCGCAUUGAGGAUAUAUAGUGCAGC”, the “apparent Kd” value under setting [1] was 6.51 nM and the “apparent Kd” value under setting [2] is 6.65 nM.

For the sequence “UAAAAGACUAGCAUGGUAACCUUCACAUGAGGAUCACCCAUGUAGGAUAUGAGCAGAAAAUCUGCUCAGAAGGACAUGCUAGUC”, the “apparent Kd” value was determined as 3.31 nM under setting [1] and 3.67 nM under setting [2].

In the case of “UAAAUAAAGUAAGGAUAUACAUGAGGAUUUCUCGUAGAAGGUACAAGACAUGAGGAUCACCCAUGUAUCGCUCCGUAGAGCGUA”, the “apparent Kd” value is, setting by setting: under setting [3], 138 nM; under setting [4], 237 nM.

For the sequence “AUUAUAUAGAUAGGAUAUAGAAUAUUAUUUUAACAUGAGGAUCACCCAUGUAACCUUAUGUGUAGCUAGAAGGAUCAUUUAUUA”, the “apparent Kd” value runs as follows: under setting [1], 80.3 nM; under setting [2], 113 nM.

“AAAAAACAUGAGGAUCACCCAUGUAAGGAUAUCGUGCAGAAAAAAAAAAAAAACUGCACGAGAAGGUACUUGGA”: the “apparent Kd” value reads like this: under setting [1], 81 nM; under setting [2], 143 nM.

With “GCAGUAAAUAAAUGCACAUGAGGAUCACCCAUGUGGGAGGCACAGGAUAUCGCACCAUAGUGGCGCGAGAAGGGUGAUAAUCUC”, the “apparent Kd” value amounted to 416 nM under setting [3] and 57.8 nM under setting [4].

Turning to “UAAGCGCAGGAGAAGGGCACUGGACGCUCGCUACAUGAGGAUCACCCAUGUGCAGGAUAUCCGGCGCCGCCCGCAAACUCGGCG”, the “apparent Kd” value turned out to be 5.14 nM under setting [1] and 13.3 nM under setting [2].

Consider “GCAUUGAUAACAGGAUAUAUGAAUCCUACAUGAGGAUCACCCAUGUAGGUGAUCAGCCGUGAUUAGUAGAAGGGUUAUCAAUGC”, for which the “apparent Kd” value is, setting by setting: under setting [3], 13 nM; under setting [4], 6.49 nM.

Consider “GUCGAAACCAUACUGGUCGACGGUCAGGAUAUACAUGAGGAUCACCCAUGUGCUAUUGAUACUAUGUAGAAGGGACCCACCGCA”, for which the “apparent Kd” value under setting [1] amounted to 15.2 nM.

For the sequence “CAGCAAAAGUAGAAGGCAGUACUGAUUCAGUACUGAGGAUAUACAUGAGGAUCACCCAUGUAAUAUAGCUGAAUAAUAUAUUAU”, the “apparent Kd” value under setting [1] worked out at 6.17 nM and the “apparent Kd” value under setting [2] came out at 7.56 nM.

For “GUGGUCAGACAUGAGGAUCACCCAUGUGGAAUAAAUAAGGAGAAGGAUAUGCAAUAUAGGAUAUAGCAGAAGGUUUGGUUGGUG”, the “apparent Kd” value reads like this: under setting [3], 95.8 nM; under setting [4], 111 nM.

For the sequence “GCUGACGAUGUAGGAUAUCUCGACGAUAAGUCGAGAGAAGGACAUGAGGAUCACCCAUGUAAACUCACGUCAGCGAGGAAACUC”, the “apparent Kd” value is, setting by setting: under setting [1], 16.1 nM; under setting [2], 17.2 nM.

Turning to “AAUUUUGCAGGAUAUGCGCAGCGUUUAGCCACACUAUGGAAACAUGAGGAUCACCCAUGUAGAAGGGCAGAGAU”, the “apparent Kd” value stood at 26.4 nM under setting [1] and 20.8 nM under setting [2].

As to “ACAUGAGGAUCACCCAUGUUAAAUUAGGAUAUUUGACUGCACAUGAGGUUCACCCAUGUUCUACCGAAGAAGGGAUUAAUAAUU”, the “apparent Kd” value is, setting by setting: under setting [3], 50 nM; under setting [4], 49.8 nM.

For “CCUCGACAUGAGGAUCACCCAUGUCAGGAUAUUGUGUUUCGGGUUUUUUACCUUUAGGCAAGAAGGGAUGUGUG”, the “apparent Kd” value runs as follows: under setting [1], 15.8 nM; under setting [2], 22.4 nM.

For the sequence “GCACUGGAUGUAGGAUAUCAGGACGAUAAGUCCUGAGAAGGACAUGAGGAUCACCCAUGUGCUUAAACCAGUGCAUAUAAUAUA”, the “apparent Kd” value under setting [1] was found to be 12.2 nM and the “apparent Kd” value under setting [2] came out at 18.4 nM.

For the sequence “ACUAUACGAGGAUAUACUGACGGGCCUCGGGCGUCCCUGAGACAUGAGGAUCACCCAUGUAGAAGGCGUAUACU”, the “apparent Kd” value amounted to 38.4 nM under setting [1] and 216 nM under setting [2].

The record behind these values is the EternaBench riboswitch data.
